Test results: ChEMBL document CHEMBL1122328, “Hypolipidemic activity of phthalimide derivatives. 2. N-phenylphthalimide and derivatives” (1983)

How the values were obtained:
Format in all cases: functional
[1] = tested on: Mus musculus; experiment: Effect on cholesterol from CF1 male mice after 16 days at a dose of 40 (mg/kg/day)
In short: (§1)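 CF1 male mice dosed ip for 16 days at 10–60 (mg/kg)/day; liver taken and 10% homogenate made in 0.25 M sucrose + 0.001 M EDTA; aliquot extracted by Folch and Bligh–Dyer methods, mg lipid weighed, cholesterol measured by Liebermann–Burchard method; n = 6; % of 1% CMC control.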

[2] = tested on: Mus musculus; experiment: Effect on mg of lipid from CF1 male mice after 16 days at a dose of 20 (mg/kg/day); in short: as §1
[3] = tested on: Mus musculus; experiment: Effect on mg of lipid from CF1 male mice after 16 days at a dose of 40 (mg/kg/day); in short: as §1
[4] = organism: Mus musculus; experiment: In vitro effect on CF1 male mouse on acyltransferase
[5] = tested on: Mus musculus; experiment: In vitro effect on CF1 male mouse on acyltransferase after 16 days at a dose of 10 (mg/kg)/day
In short: (§2)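 In vivo enzyme study. CF₁ male mice were dosed ip for 16 days in 1% CMC, and liver was homogenised to 10% in 0.25 M sucrose with 0.001 M EDTA. Enzymes assayed: acetyl-CoA synthetase as hydroxamate at 540 nm after 30 min at 37 °C; HMG CoA reductase with [1-¹⁴C]acetate in 9000g supernatant for 60 min at 37 °C; fatty acid synthetase with [2-¹⁴C]malonyl-CoA; acyltransferase with [³H]glycerol 3-phosphate and microsomes for 10 min; phosphatidate phosphohydrolase as released phosphate at 820 nm after 30 min. N = 6; reported as % control.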

[6] = tested on: Mus musculus; experiment: In vitro effect on CF1 male mouse on acyltransferase after 16 days at a dose of 40 (mg/kg)/day; in short: as §2
[7] = organism: Mus musculus; experiment: In vitro effect on CF1 male mouse on phosphatidate phosphohydrolase
[8] = tested on: Mus musculus; experiment: In vitro effect on CF1 male mouse on phosphatidate phosphohydrolase after 16 days at a dose of 20 (mg/kg)/day; in short: as §2
[9] = tested on: Mus musculus; experiment: Effect on phospholipids from CF1 male mice after 16 days at a dose of 10 (mg/kg/day)
In short: (§3)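 Dosing was ip in CF₁ male mice (~25 g) for 16 days, with compound suspended in 1% carboxymethylcellulose. Liver was then taken and homogenised to 10% in 0.25 M sucrose with 0.001 M EDTA. Lipid was extracted from a 2 mL aliquot by the Folch and Bligh–Dyer methods and total mg of lipid was weighed. Cholesterol (Liebermann–Burchard), triglycerides (kit), neutral lipids and phospholipids were then measured; N = 6; reported as % of vehicle control.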

[10] = tested on: Mus musculus; experiment: Effect on phospholipids from CF1 male mice after 16 days at a dose of 20 (mg/kg/day); in short: as §3
[11] = tested on: Mus musculus; experiment: Effect on phospholipids from CF1 male mice after 16 days at a dose of 60 (mg/kg/day); in short: as §3
[12] = tested on: Mus musculus; experiment: Effect on Serum cholesterol levels on CF1 male mice at a dose of 100 (mg/kg)/day after 9 days
In short: (§4)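 CF1 male mice (~25 g), drug suspended in 1% carboxymethylcellulose in water, given ip daily for 16 days; n = 6; vehicle control. Tail-vein blood on days 9 and 16, serum cholesterol by modified Liebermann–Burchard reaction; day-14 serum triglyceride by commercial kit; expressed as % control.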

[13] = tested on: Mus musculus; experiment: Effect on Serum cholesterol levels on Hyperlipidemic induced mice After 14 days dosing.
In short: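 Mice fed atherogenic diet for 2 weeks to raise serum lipids, then given drug at 20 (mg/kg)/day ip for a further 2 weeks; serum cholesterol and triglyceride measured after the diet and after 14 days dosing; n = 6; compared with 1% CMC and diet-only controls; % control.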

[14] = tested on: Mus musculus; experiment: Effect on cholesterol from CF1 male mice after 16 days at a dose of 20 (mg/kg/day); in short: as §1
[15] = tested on: Mus musculus; experiment: In vitro effect on CF1 male mouse onAc-CoA carboxylase after 16 days at a dose of 10 (mg/kg)/day; details: in the assay text read “In vivo” for “In vitro”
In short: (§5)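 Mice (CF1 males) given agent ip daily for 16 days in 1% carboxymethylcellulose; liver 10% homogenate in 0.25 M sucrose + 0.001 M EDTA. Acetyl-CoA carboxylase first polymerized 30 min at 37 °C, then incubated 30 min at 37 °C with sodium [14C]bicarbonate (41.0 mCi/mmol); incorporated label counted. Activity as % of vehicle control; N = 6.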

[16] = tested on: Mus musculus; experiment: In vitro effect on CF1 male mouse onAc-CoA carboxylase after 16 days at a dose of 40 (mg/kg)/day; details: in the assay text read “In vivo” for “In vitro”; in short: as §5
[17] = tested on: Mus musculus; experiment: In vitro effect on CF1 male mouse on Ac-CoA synthetase after 16 days at a dose of 60 (mg/kg)/day; in short: as §2
[18] = organism: Mus musculus; experiment: In vitro effect on CF1 male mouse on Citrate lyase
In short: (§6)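 In vitro test on 10% CF₁ male mouse liver homogenate (0.25 M sucrose, 0.001 M EDTA) with 2.5 μmol test drug. Assays: acetyl-CoA synthetase and citrate lyase as hydroxamate at 540 nm, 30 min, 37 °C; citrate exchange from [¹⁴C]citrate-loaded mitochondria after 10 min with drug; side-chain oxidation by ¹⁴CO₂ from [26-¹⁴C]cholesterol, 18 h, 37 °C; acetyl-CoA carboxylase by [¹⁴C]bicarbonate fixation after 30 min polymerization then 30 min at 37 °C.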

[19] = organism: Mus musculus; experiment: In vitro effect on CF1 male mouse on Fatty acid synthetase
[20] = tested on: Mus musculus; experiment: In vitro effect on CF1 male mouse on HMGCoA reductase after 16 days at a dose of 40 (mg/kg)/day; in short: as §2
[21] = tested on: Mus musculus; experiment: In vitro effect on CF1 male mouse on HMGCoA reductase after 16 days at a dose of 60 (mg/kg)/day; in short: as §2
[22] = organism: Mus musculus; experiment: In vitro effect on CF1 male mouse on Ac-CoA carboxylase; in short: as §6
[23] = organism: Mus musculus; experiment: In vitro effect on CF1 male mouse on Ac-CoA synthetase; in short: as §6
[24] = tested on: Rattus norvegicus; experiment: Effect on very low density Phospholipids Holtzman rats after 14 days administration
In short: (§7)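 Holtzman male rats (~400 g) received drug at 20 (mg/kg)/day for 14 days. On day 14, blood was collected from the abdominal aorta and serum was separated by centrifugation at 3500 rpm. Lipid content of the lipoprotein fractions was then determined.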

[25] = tested on: Rattus norvegicus; experiment: Effect on very low density Triglycerides Holtzman rats after 14 days administration; in short: as §7
[26] = tested on: Rattus norvegicus; experiment: Effect on Serum cholesterol levels on Holtzman rats at a dose of 20 (mg/kg)/day after 9 days
In short: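 Holtzman male rats (~200 g) dosed orally by intubation needle daily for 16 days, drug suspended in 1% carboxymethylcellulose; n = 6; vehicle control. Tail-vein serum cholesterol on days 9 and 16 by modified Liebermann–Burchard reaction; day-14 serum triglyceride by commercial kit; % control.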

[27] = tested on: Rattus norvegicus; experiment: Effect on high density Phospholipids Holtzman rats after 14 days administration
In short: (§8)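 Holtzman male rats (~400 g) given drug at 20 (mg/kg)/day for 14 days; on day 14 blood taken from the abdominal aorta and serum separated by centrifugation at 3500 rpm; lipid and protein content of the lipoprotein fractions measured.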

[28] = tested on: Rattus norvegicus; experiment: Effect on high density Protein Holtzman rats after 14 days administration; in short: as §8
[29] = tested on: Rattus norvegicus; experiment: Effect on high density Triglycerides Holtzman rats after 14 days administration; in short: as §8
[30] = tested on: Rattus norvegicus; experiment: Effect on high density cholesterol Holtzman rats after 14 days administration; in short: as §8
[31] = tested on: Rattus norvegicus; experiment: Effect on low density Protein Holtzman rats after 14 days administration; in short: as §8
[32] = tested on: Mus musculus; experiment: Effect on Serum cholesterol levels on CF1 male mice at a dose of 100 (mg/kg)/day after 16 days; in short: as §4

SMILES: CC(=O)c1ccccc1N1C(=O)c2ccccc2C1=O
- Control [1]: 71%
- Control [2]: 85%
- Control [3]: 80%
- Control [4]: 54%
- Control [5]: 35%
- Control [6]: 43%
- Control [7]: 65%
- Control [8]: 68%
- Control [9]: 90%
- Control [10]: 163%
- Control [11]: 86%
- Control [12]: 42%
- Control [13]: 118%
- Control [14]: 73%
- Control [15]: 8%
- Control [16]: 48%
- Control [17]: 86%
- Control [18]: 62%
- Control [19]: 107%
- Control [20]: 84%
- Control [21]: 94%
- Control [22]: 35%
- Control [23]: 63%
- Control [24]: 359%
- Control [25]: 46%
- Control [26]: 76%
- Control [27]: 446%
- Control [28]: 80%
- Control [29]: 63%
- Control [30]: 52%
- Control [31]: 95%
- Control [32]: 26%
